Experimental data from different studies.
Lines come from different studies, so protocols differ.
CXCR4: C-X-C chemokine receptor type 4 (CXCR4, Homo sapiens, UniProt P61073)
CDK9 with cyclin T1: Cyclin-dependent kinase 9, with cyclin T1 (CDK9, Homo sapiens, UniProt P50750)
MERTK: Tyrosine-protein kinase Mer (MERTK, Homo sapiens, UniProt Q12866)
PLA2G5: Phospholipase A2 group V (PLA2G5, Homo sapiens, UniProt P39877)
MDH2: Malate dehydrogenase, mitochondrial (MDH2, Sus scrofa, UniProt P00346)
SRC: Proto-oncogene tyrosine-protein kinase Src (SRC, Homo sapiens, UniProt P12931)
AKT1: RAC-alpha serine/threonine-protein kinase (AKT1, Homo sapiens, UniProt P31749)

Cc1ccc(CN(Cc2ccco2)c2cnc(S(C)(=O)=O)nc2C(=O)Nc2ccc(C)cc2)cc1 — IC50 (CXCR4; β-arrestin recruitment; antagonist): 25 µM
NC(=O)c1ccc[n+]([C@@H]2O[C@H](COP(=O)([O-])OP(=O)(O)OC[C@H]3O[C@@H](n4cnc5c(N)ncnc54)[C@H](O)[C@@H]3O)[C@@H](O)[C@H]2O)c1 — IC50 (Poly [ADP-ribose] polymerase tankyrase-1 (TNKS, Homo sapiens, UniProt O95271); enzyme activity; inhibitor): 395 µM
CC1=C(/C=C/C(C)=C/C=C/C(C)=C/C(=O)O)C(C)(C)CCC1 — IC50 (Prothrombin (Rattus norvegicus, UniProt P18292); enzyme activity; inhibitor): 163 µM
C=CC(=O)Nc1ccc(N2CCC[C@@H](Nc3ncc(Cl)c(-c4c[nH]c5ccccc45)n3)C2)cc1C — IC50 (CDK9 with cyclin T1; enzyme activity; inhibitor; FRET): 0.165 µM
CNC(=O)c1cc2c(Oc3ccc(NC(=O)C4(C(=O)Nc5ccc(F)cc5)CC4)cc3)ccnc2cc1OC — IC50 (MERTK; enzyme activity; inhibitor; TR-FRET): 0.003 µM
CC(C)(C)n1nc(-c2ccc3nc(OC4CC4)ccc3c2)c(C(N)=O)c1N — IC50 (Calcium/calmodulin-dependent protein kinase kinase 2 (CAMKK2, Homo sapiens, UniProt Q96RR4); cell-free assay): > 10 µM
O=C(Nc1ccc2[nH]nc(-c3ccncc3)c2c1)[C@@H]1CCN(CC(=O)N2CCN(c3ccc(-c4ncccn4)cc3)CC2)C1 — IC50 (Mitogen-activated protein kinase 3 (MAPK3, Homo sapiens, UniProt P27361); enzyme activity; inhibitor; radiometric): 0.0042 µM
CC(=O)c1ccc(N=Nc2c(C(=O)O)cc(O)c(O)c2O)cc1 — IC50 (PLA2G5; enzyme activity; inhibitor; Ellman): 7.15 µM
Cc1ccc(S(=O)(=O)Nc2ccc(-c3nc4cc(NS(=O)(=O)c5ccc(C)cc5)ccc4o3)cc2)cc1 — IC50 (MDH2; enzyme activity; inhibitor): > 62.5 µM
CC(C)=CCC/C(C)=C/Cc1ccc[n+](CC(P(=O)([O-])O)P(=O)(O)O)c1 (stereo not drawn) — IC50 (Geranylgeranyl pyrophosphate synthase (GGPS1, Homo sapiens, UniProt O95749); enzyme activity; inhibitor): 10 µM
COc1ccc(S(=O)(=O)Nc2ccc3oc(-c4ccc(NC(=O)c5ccc(Cl)s5)cc4)nc3c2)cc1 — IC50 (MDH2; enzyme activity; inhibitor): > 62.5 µM
CCS(=O)(=O)c1ncc(N(Cc2ccccc2)Cc2ccco2)c(C(=O)Nc2ccccc2F)n1 — IC50 (CXCR4; β-arrestin recruitment; antagonist): 50 µM
CCN1CCN(Cc2ccc(NC(=O)c3ccc(C)c(NC(=O)c4cncc(-c5cccs5)c4)c3)cc2C(F)(F)F)CC1 — IC50 (Ephrin type-A receptor 2 (EPHA2, Homo sapiens, UniProt P29317); enzyme activity; inhibitor; ADP detection): 0.419 µM
O=S(=O)(Nc1ccc(-c2nc3cc(NS(=O)(=O)c4ccc(Cl)s4)ccc3o2)cc1)c1ccc(Cl)c(C(F)(F)F)c1 — IC50 (MDH2; enzyme activity; inhibitor): > 62.5 µM
C/C(=C\C(=O)OCCCCCCCCC(=O)O)C[C@@H]1OC[C@H](C[C@@H]2O[C@H]2[C@@H](C)[C@H](C)O)[C@@H](O)[C@H]1O — IC50 (CXCR4; calcium signal; antagonist): > 100 µM
Nc1nc(N)c2nc(CNc3cccc4ccccc34)cnc2n1 — IC50 (Cytochrome P450 2C9 (CYP2C9, Homo sapiens, UniProt P11712); enzyme activity; inhibitor; luciferase): 11 µM
CC(=O)c1ccc(/N=N/c2cc(/C=C/C(=O)O)ccc2O)cc1 — IC50 (PLA2G5; enzyme activity; inhibitor; Ellman): 42.5 µM
CCc1ccc(NC(=O)c2nc(S(C)(=O)=O)ncc2N(Cc2ccccc2)Cc2ccco2)cc1 — IC50 (CXCR4; β-arrestin recruitment; antagonist): 13 µM
COc1cc(/C=C/C(=O)c2ccc(NC(=O)c3ccccc3CN3C(=O)c4ccccc4C3=O)cc2)cc(OC)c1OC — IC50 (Tubulin beta-5 chain (TUBB, Homo sapiens, UniProt P07437); tubulin polymerisation; inhibitor; ELISA): 2.32 µM
COc1c(C(=O)/C=C(\O)c2ccccc2)ccc2occc12 — IC50 (CDK9 with cyclin T1; enzyme activity; inhibitor; ADP detection): > 100 µM
Cc1cccc(C)c1NC(=O)c1nc(S(C)(=O)=O)ncc1N(Cc1ccccc1)Cc1ccco1 — IC50 (CXCR4; β-arrestin recruitment; antagonist): 316 µM
CCn1ncc2c1-c1cnc(N)c(c1)O[C@H](C)c1cc(F)ccc1-c1nn(C)nc1C2 — IC50 (NT-3 growth factor receptor (NTRK3, Homo sapiens, UniProt Q16288); enzyme activity; inhibitor): 0.19 µM
O=S(=O)(Nc1ccc(-c2nc3cc(NS(=O)(=O)c4ccc(Br)cc4)ccc3o2)cc1)c1ccc(Br)cc1 — IC50 (MDH2; enzyme activity; inhibitor): > 62.5 µM
O=C(O)/C=C\C(=O)Nc1ccc(S(=O)(=O)Nc2ncccn2)cc1 — IC50 (Dipeptidyl peptidase 4 (DPP4, Homo sapiens, UniProt P27487); enzyme activity; inhibitor; fluorescence): 54.6 µM
O=C(O)c1cc(O)c(O)c(O)c1 — IC50 (PLA2G5; enzyme activity; inhibitor; Ellman): 9.79 µM
Cc1ccc(C(=O)Nc2ccc(Oc3cc4cnn(C)c4cc3-c3cn[nH]c3)c(F)c2)c(=O)n1-c1ccc(F)cc1 — IC50 (MERTK; cell growth or viability; ATP luminescence): 0.01 µM
CCN(CC)CCOCCN(Cc1ccccc1)Cc1nc(Cc2ccccc2)no1 — IC50 (CXCR4; β-arrestin recruitment): 398 µM
CC/C(=N\NC(=O)C(C)Nc1ccccc1)c1ccc(O)c(C)c1O (stereo not drawn) — IC50 (Serine/threonine-protein kinase Sgk2 (SGK2, Homo sapiens, UniProt Q9HBY8); enzyme activity; inhibitor): 0.0117 µM
Cc1cnc(-c2ccc(-c3ccc(NC(=O)Nc4c(F)cc(F)cc4F)cc3F)c3c2C(=O)NC3)[nH]1 — IC50 (SRC; enzyme activity; inhibitor): 0.0004 µM
O=S(=O)(Nc1ccc(-c2nc3cc(NS(=O)(=O)c4ccc(F)cc4)ccc3o2)cc1)c1ccc(F)cc1 — IC50 (MDH2; enzyme activity; inhibitor): > 62.5 µM
O=C(O)/C=C/c1ccc(O)cc1 — IC50 (PLA2G5; enzyme activity; inhibitor; Ellman): 55.1 µM
COc1ccc2c(Oc3ccc4c(C(=O)Nc5ccccc5N)cccc4c3)ccnc2c1 — IC50 (AKT1; enzyme activity; inhibitor): > 0.5 µM
O=c1cc(-c2ccccc2)oc2ccc3ccccc3c12 — IC50 (CDK9 with cyclin T1; enzyme activity; inhibitor; ADP detection): > 10 µM
Nn1cnnc1O — IC50 (DNA dC->dU-editing enzyme APOBEC-3A (Homo sapiens, UniProt P31941); enzyme activity; inhibitor): > 100 µM
Nc1ccc(S(=O)(=O)Nc2ccc(-c3nc4cc(NS(=O)(=O)c5ccc(N)cc5)ccc4o3)cc2)cc1 — IC50 (MDH2; enzyme activity; inhibitor): > 62.5 µM
CC(C)(C)n1nc(-c2cnc3cc(OC4CC4)ccc3c2)c(C(N)=O)c1N — IC50 (AKT1; cell-free assay): > 10 µM
O=S(=O)(Nc1ccc(-c2nc3cc(NS(=O)(=O)c4cccc(C(F)(F)F)c4)ccc3o2)cc1)c1cccc(C(F)(F)F)c1 — IC50 (MDH2; enzyme activity; inhibitor): > 62.5 µM
N=C(N)NCCCC[C@@H]1NC(=O)CCSSC[C@@H](C(N)=O)NC(=O)[C@@H]2CCCN2C(=O)[C@H](Cc2c[nH]c3ccccc23)NC(=O)[C@H](CC(=O)O)NC(=O)CNC1=O — IC50 (CXCR4; β-arrestin recruitment; antagonist): > 30 µM
CN1CCN(c2ccc(Nc3ncc4cc(C#N)c(=O)n(C5CCCC5)c4n3)cc2)CC1 — IC50 (Cyclin-dependent kinase 1, with cyclin A (CDK1, Homo sapiens, UniProt P06493); enzyme activity; inhibitor): 7.41 µM
c1ccc(-n2cc(CCN(Cc3nc(C4CC4)no3)Cc3nc(C4CC4)no3)cn2)cc1 — IC50 (CXCR4; β-arrestin recruitment): 200 µM
O=S(=O)(Nc1ccc(-c2nc3cc(NS(=O)(=O)c4ccccc4Cl)ccc3o2)cc1)c1ccccc1Cl — IC50 (MDH2; enzyme activity; inhibitor): > 62.5 µM
Nc1ncnc2c1c(Cc1cccc3ccccc13)nn2CC1CCNCC1 — IC50 (SRC; enzyme activity; inhibitor): > 20 µM
